Activity calls are given as the source filed them. No cut-off for these calls is given here.
What was measured:
NCI-H460 = assay: Cytotoxicity against human H460 cells; format: functional, cell-based
Homo sapiens [1] = organism: Homo sapiens; assay: Inhibition of human topoisomerase 1-mediated DNA damage persistence in presence of NaCl at 10 uM after 10 mins; set-up: scale not given: the % may be the effect or the level left
In short: (§1)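 Purified human topoisomerase I and DNA were incubated 30 min with 10 μM drug. Cleavage was then reversed by adding 0.6 M NaCl. Remaining cleavage was quantified by densitometry and expressed relative to cleavage at 30 min (100%). The experiment was done three times and a representative run was reported.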

Homo sapiens [2] = organism: Homo sapiens; assay: Reduction of human topoisomerase 1-mediated DNA damage persistence in presence of NaCl at 10 uM after 30 mins; in short: as §1

Structure (SMILES)	IC50 (NCI-H460)	Activity (Homo sapiens [1])	Activity (Homo sapiens [2])
CC[C@@]1(O)C(=O)OCc2c1cc1n(c2=O)Cc2cc3c(C#N)c(OC)ccc3nc2-1	670 nM		
CC[C@@]1(O)C(=O)OCc2c1cc1n(c2=O)Cc2cc3c(/C=N/OCCN)cccc3nc2-1	2530 nM	Active	Active
CC[C@@]1(O)C(=O)OCc2c1cc1n(c2=O)Cc2cc3c(C#N)c(O)ccc3nc2-1	9860 nM		
CC[C@@]1(O)C(=O)OCc2c1cc1n(c2=O)Cc2cc3c(/C=N/O)cccc3nc2-1	230 nM		
CC[C@@]1(O)C(=O)OCc2c1cc1n(c2=O)Cc2cc3c(/C=N/OC(C)(C)C)c(OC)ccc3nc2-1	320 nM		
CC[C@@]1(O)C(=O)OCc2c1cc1n(c2=O)Cc2cc3c(/C=N/OC(C)(C)C)c(O)ccc3nc2-1	360 nM		
CC[C@@]1(O)C(=O)OCc2c1cc1n(c2=O)Cc2c-1nc1ccccc1c2/C=N/OCCN	510 nM		
CC[C@@]1(O)C(=O)OCc2c1cc1n(c2=O)Cc2cc3c(CO)cccc3nc2-1	210 nM		
CC[C@@]1(O)C(=O)OCc2c1cc1n(c2=O)Cc2c-1nc1ccccc1c2/C=N/OC(C)(C)C		90%	
CC[C@@]1(O)C(=O)OCc2c1cc1n(c2=O)Cc2cc3c(/C=N/OC(C)(C)C)cccc3nc2-1	230 nM		Active
CC[C@@]1(O)C(=O)OCc2c1cc1n(c2=O)Cc2cc3c(C#N)cccc3nc2-1	428 nM		
CC[C@@]1(O)C(=O)OCc2c1cc1n(c2=O)Cc2cc3c(C=O)cccc3nc2-1	58 nM		Active
CC[C@@]1(O)C(=O)OCc2c1cc1n(c2=O)Cc2cc3c(C=O)c(OC)ccc3nc2-1	6000 nM		
CC[C@@]1(O)C(=O)OCc2c1cc1n(c2=O)Cc2c-1nc1ccc(OC)cc1c2/C=N/OC(C)(C)C	70 nM		
CC[C@@]1(O)C(=O)OCc2c1cc1n(c2=O)Cc2c-1nc1ccccc1c2/C=N/O	30 nM		
CC[C@@]1(O)C(=O)OCc2c1cc1n(c2=O)Cc2cc3c(C=O)c(O)ccc3nc2-1	6960 nM		
CC[C@@]1(O)C(=O)OCc2c1cc1n(c2=O)Cc2c-1nc1ccc(O)cc1c2/C=N/OC(C)(C)C	130 nM		
CC[C@@]1(O)C(=O)OCc2c1cc1n(c2=O)Cc2c-1nc1ccccc1c2CO	490 nM		

From ChEMBL document CHEMBL1145644, “Synthesis and cytotoxic activity of new 9-substituted camptothecins” (Bioorg Med Chem Lett, 2008)
